Screening data deposited in PubChem by several laboratories.
The list is not random: actives were taken first. Their share in the collection is about 1.8%.
TNAP inh no acc – inhibitors of human TNAP without phosphate acceptor | P05186 | purified TNAP, CDP-star luminescence, 30 min | inhibition, % at 20 µM | actives 0.26% (n = 200,000);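 active = tissue-nonspecific alkaline phosphatase inhibition above about 50% at 20 µM in the single-dose screen, limit read from the data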;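 also: 0% = DMSO negative control and 100% = EDTA positive control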
NCF1 inh – inhibitors of human p47phox binding. p47phox/p22phox peptide binding, fluorescence polarization, 2 h. inhibition, % at 24.7 µM. actives 0.53% (n = 220,000);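 active = inhibition above about 30%, limit read from the data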;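 also: 0% = p47phox with labelled peptide and 100% = labelled peptide alone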
Target sequence (P14598 whole entry, looked up): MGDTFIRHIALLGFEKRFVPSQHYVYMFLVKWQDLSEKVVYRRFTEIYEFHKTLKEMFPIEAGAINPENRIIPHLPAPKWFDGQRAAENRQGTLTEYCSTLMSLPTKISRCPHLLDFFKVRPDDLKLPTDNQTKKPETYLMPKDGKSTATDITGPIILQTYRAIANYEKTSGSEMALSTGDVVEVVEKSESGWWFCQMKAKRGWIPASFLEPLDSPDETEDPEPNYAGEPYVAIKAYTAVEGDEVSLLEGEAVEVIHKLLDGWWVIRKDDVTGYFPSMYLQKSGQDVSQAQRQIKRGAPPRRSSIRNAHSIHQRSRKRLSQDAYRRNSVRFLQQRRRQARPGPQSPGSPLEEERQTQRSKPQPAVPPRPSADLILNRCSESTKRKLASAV
TNAP inh hi DEA – blocks human TNAP under high phosphate acceptor concentration; P05186; purified TNAP, CDP-star luminescence, 1 M DEA; inhibition, % at 20 µM; actives 0.03% (n = 200,000); AID 1135;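 active = over 50% inhibition of tissue-nonspecific alkaline phosphatase at 20 µM in the single-dose screen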;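 also: plate controls were DMSO wells for no effect and EDTA-quenched wells as full inhibition for full effect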
Autophagy mod – autophagy modulation, high-content screen; AID 463193; MEF GFP-LC3 puncta imaging; test concentration mostly 10 µM; actives 0.98% (n = 190,000); calls only at 10 µM (by protocol);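 active = percentage of spot-positive cells more than 3 SD above its plate mean, without a fluorescence outlier flag or 80% toxicity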;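 also: spot-positive cell cutoff set from DMSO-treated cells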
Ins promoter up – MIN6 insulin promoter up-regulation | AID 1625 | MIN6 insulin promoter-GFP reporter, high-content imaging; stronger effect = higher value | actives 0.3% (n = 190,000) | z-score at 5 µM;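 active = z-score above 3 at 5 µM with at least 500 cells counted in the well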
TNAP act hiacc – TNAP (human) activation, high acceptor | P05186 | purified TNAP, CDP-star luminescence, 1 M DEA, 30 min; stronger effect = higher value; 0 = EDTA background, 1 = DMSO-only activity | activation factor at 20 µM | 200,000 tested, under 10 active;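 active = activation factor at least 2 at 20 µM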
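Assay system: human TNAP; Input: enzyme diluted 1/800 final; Reagent: CDP-star luminogenic substrate at 100 µM final; Timing: 30 min, room temperature; Signal: luminescence; Evaluation: TNAP activation factor scaled between EDTA and DMSO control wells.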
The depositor's hits bear a star; i = inactive; · = no result given; + = active, no number.

SMILES | TNAP inh no acc | NCF1 inh | TNAP inh hi DEA | Autophagy mod | Ins promoter up | TNAP act hiacc
O=C1NC(=O)N(c2ccc(F)cc2)C(=O)/C1=C/c1ccsc1 | -16 | 4 | -5 | i | -0.34 | 1.1
CCN(CC)c1ccc(N=Cc2c(O)n(CCC3=CCCCC3)c(=O)[nH]c2=O)cc1 | -8 | -41 | 4 | + | 0.87 | 1
O=[N+]([O-])c1cccc(CN2CCN(Cc3ccc(Br)cc3)CC2)c1 | -9 | 3 | -4 | i | 1.2 | 1
O=C(CN1CCCCC1)c1ccc2c(c1)OCO2 | · | -4 | · | · | -0.06 | ·
CCN(CC)c1ccc(/C=C2\C(=O)NC(=O)N(Cc3ccco3)C2=O)cc1 | 10 | 126* | -3 | i | · | 1
CN1C(=O)C(=Cc2sc(=O)n(-c3ccccc3)c2N2CCCCC2)C(=O)N(C)C1=O | · | 83* | · | · | 0.04 | ·
CCN(CC)P(=O)(c1n(CC)cc[n+]1CC)N(CC)CC | 1 | -7 | -3 | i | 0.45 | 1
c1ccc2c(c1)[nH]c1cnccc12 | -6 | 11 | 3 | i | · | 1
CN(C)c1ccc(N=Cc2c(O)n(CCC3=CCCCC3)c(=O)[nH]c2=O)cc1 | 2 | 5 | 1 | + | -0.03 | 1
CCN(CC)c1ccc(N=Cc2c(O)n(-c3ccc(Cl)cc3)c(=O)[nH]c2=O)cc1 | -2 | -17 | 0 | + | 0.38 | 1
Cc1nc2ccccc2c(=O)n1-c1ccncc1 | · | -5 | · | · | 0.14 | ·
CCCCCCOc1ccc(CN2CCN(C)CC2)cc1 | -10 | 1 | -4 | + | -2.8 | 1
CCC(C)n1c(O)c(/C=N/NC(=O)c2ccncc2)c(=O)[nH]c1=S (stereo not drawn) | 75* | -7 | -3 | i | 0.11 | 1
O=[N+]([O-])c1ccc(NCc2ccccc2)c2nonc12 | -5 | -5 | 20 | i | 13* | 0.8
O=C1NC(=O)N(c2ccc(Br)cc2)C(=O)/C1=C/c1ccsc1 | 10 | -20 | 2 | + | 0.61 | 1
O=c1[nH]c(O)c(/C=C2\C=NN=C2c2ccccc2)c(=O)[nH]1 | 51* | -17 | 1 | i | -0.92 | 1
CC1(C)C2([N+](=O)[O-])CN3CN(C2)CC1([N+](=O)[O-])C3 | -14 | 4 | -4 | i | 0.44 | 1
OCC[n+]1c2ccccc2nc2ccc(N3CCOCC3)cc21 | · | 155* | · | · | 1 | ·
Cc1c(N=Nc2c(O)n(C)c(=O)n(C)c2=O)c(=O)n(-c2ccccc2)n1C | -6 | -5 | 4 | i | 0.05 | 1
CCCCCCNC(=O)N[C@H](Cc1ccc(O)cc1)C(=O)NCCC[C@H]1CN2C(=NC[C@H]2CCC)N1CC1CCC1 | · | 60* | · | · | 0.05 | ·
CCC(C)N1C(=O)/C(=C/c2ccc3c(c2)CCN3CCCCl)C(=O)NC1=S (stereo not drawn) | 44 | 38* | 12 | i | 0.56 | 0.9
CCCCC(=O)N/N=C/c1c(O)n(Cc2ccco2)c(=O)[nH]c1=O | 69* | -12 | 1 | i | 0.09 | 1
CC1(C)OC(c2ccccc2)=C/C(=C/C=C2C(=O)NC(=S)NC2=O)O1 | 59* | -249 | 10 | i | 1.2 | 0.9
O=C(N/N=C/c1c(O)n(Cc2ccco2)c(=O)[nH]c1=O)c1ccccc1O | · | -27 | · | · | -0.56 | ·
O=C(N/N=C/c1c(O)n(Cc2ccc(F)cc2)c(=S)[nH]c1=O)c1ccncc1 | · | -165 | · | · | -0.04 | ·
SMILES | TNAP inh no acc | NCF1 inh | TNAP inh hi DEA | Autophagy mod | Ins promoter up | TNAP act hiacc
C=CCn1c(O)c(/C=N/N2CCCCC2)c(=O)[nH]c1=O | · | 3 | · | · | 1.2 | ·
CCOc1ccc(N2C(=O)NC(=O)/C(=C/c3cnc(SC)nc3)C2=O)cc1 | 0 | -10 | -2 | i | · | 1
O=C1CCCN1c1ccc(S(=O)(=O)O)cc1 (tested in a mixture with another compound) | -12 | -2 | 0 | i | -0.26 | 1
CCN(CC)c1ccc(/C=C2/C(=O)NC(=O)N(CC3CCCO3)C2=O)cc1 (stereo not drawn) | 5 | -95 | 2 | i | · | 1
CCCCC(=O)N/N=C/c1c(O)n(-c2cccc3ccccc23)c(=O)[nH]c1=O | · | -8 | · | · | -0.23 | ·
CCN1CCN(Cc2ccc(C)cc2)CC1 | 1 | -11 | -8 | i | -0.98 | 1.1
CCN(CC)P(=O)(NC(=O)C(Cl)(Cl)Cl)N(CC)CC.[Cl-].[Cl-].[Cl-].[Nd+3] | -2 | 33* | 0 | i | -0.62 | 1
O=c1[nH]c(=O)n(-c2ccc(F)cc2)c(O)c1C=Nc1ccccc1N1CCCC1 | -6 | -41 | 0 | i | 4.4* | 1
O=C(N/N=C/C1C(=O)NC(=S)N(c2ccccc2)C1=O)c1cc(Br)c(O)c(Br)c1 (stereo not drawn) | 75* | -20 | 0 | i | 0.15 | 1
CN1C(=O)C(=Cc2cc([N+](=O)[O-])ccc2N2CCCCC2)C(=O)N(C)C1=O | -8 | 9 | 10 | i | · | 0.9
CC1=CC(=C2C(=O)NC(=S)NC2=O)C=C(C(F)(F)F)N1CCc1ccccc1 | -1 | -23 | -3 | i | 0.68 | 1
CCn1c(O)c(/C=N/NC(=O)c2ccncc2)c(=O)[nH]c1=S | 84* | -241 | 8 | i | 0.25 | 0.9
O=c1[nH]c(=O)n(CCC2=CCCCC2)c(O)c1/C=N/Nc1ccccc1 | -2 | -44 | 8 | i | -0.25 | 0.9
CN1/C(=C\C=C2C(=O)NC(=S)NC2=O)C(C)(C)c2ccccc21 | 35 | -232 | 47 | i | · | 0.5
O=C(c1ccc2c(c1)ncn2-c1ccc(F)cc1F)N1CCC2(CC1)OCCO2 | -5 | 43* | 0 | i | 0.22 | 1
CC1CCCC(C2(O)C(=O)Nc3ccccc32)C1=O (stereo not drawn) | -5 | -10 | -1 | i | 5.6* | 1
Cc1nc2ccccc2c(=O)n1-c1ccc(F)cc1 | -18 | 32* | -4 | i | -0.13 | 1
C/C(=N\N1CCCCCC1)c1c(O)n(C)c(=O)n(C)c1=O | · | -3 | · | · | 0.23 | ·
Cc1c2ccncc2c(C)c2c1[nH]c1ccccc12 | -15 | 95* | -1 | + | · | 1
CCN(CC)C(=O)c1ccc2c(c1)C1C(Cl)C(Sc3ccccc3[N+](=O)[O-])CC1C(C(=O)O)N2 (stereo not drawn) | · | 46* | · | · | · | ·
O=P(O)(Oc1ccccc1)OC(c1ccccc1)C(F)(F)C(F)(F)F (stereo not drawn) | -7 | 5 | 2 | i | 0.62 | 1
O=C1NC(=O)C(=Cc2ccc(OCC(=O)N3CCOCC3)cc2)C(=O)N1 | 0 | -3 | 2 | i | 0.72 | 1
COc1ccc(NC(=O)c2cc([N+](=O)[O-])ccc2N2CCNCC2)cc1 | 3 | -2 | 4 | + | -0.74 | 1
C=CC1CN2CCC1CC2c1[nH]c2ccccc2c1CCO (stereo not drawn) | -3 | -4 | 1 | i | -0.75 | 1
